Experimental findings from ChEMBL document CHEMBL3046169, “Synthesis and bioactivity study of 2-acylamino-substituted N'-benzylbenzohydrazide derivatives” (2012) are described below.

The structures appear in SMILES notation. Converted amounts (≈) assume the structure as drawn. The source made the active and inactive calls. The calls are words filed in the database; no cut-off is given here.

The subject of test [1] is Tetranychus cinnabarinus. The test can be described thus: Pesticidal activity against Tetranychus cinnabarinus (carmine spider mite) third- instar larvae grown on Phaseolus vulgaris leaves assessed as pest mortality at 50 mg/L measured 48 hr post compound exposure. The class given is functional. The essentials:
(§1)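 More than 20 third-instar mite larvae on Phaseolus vulgaris leaves dipped 5 s in compound solutions (water with 0.05% Triton X-100), excess liquor removed. Larvae held at 25 ± 1 °C in illumination box; mortality read at 48 h. Primary screen at 600 mg L⁻¹, follow-up at 400, 200, 100, 50 and 25 mg L⁻¹ with LC50 calculated. Triplicate tests.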

In test [2] the test system is Tetranychus cinnabarinus. The test can be described thus: Pesticidal activity against Tetranychus cinnabarinus (carmine spider mite) third- instar larvae grown on Phaseolus vulgaris leaves assessed as reduction in larval movement at 25 to 400 mg/L measured 1 hr post compound exposure. The class given is functional, organism-based. The essentials:
(§2)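 Mite larvae (>20 third-instar on Phaseolus vulgaris leaves) leaf-dipped 5 s in compound at 400, 200, 100, 50 or 25 mg L⁻¹ in water with 0.05% Triton X-100, kept at 25 ± 1 °C. Movement of larvae observed at 1 h; corpse colour change to black observed at 48 h after treatment.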

Test [3] concerns Aphis gossypii. The test is described as follows: Pesticidal activity against Aphis gossypii (cotton aphid) third-instar nymphae grown on tender Hibiscus syriacus leaves assessed as pest mortality at 600 mg/L measured 24 hr post compound exposure. Conditions: in Hibiscus syriacus. The class given is functional. In a few lines: (§3)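 Leaf-dip bioassay: over 30 healthy apterous third-instar nymphs on tender Hibiscus syriacus leaves dipped 5 s in compound diluted in distilled water with 0.05% Triton X-100, excess fluid removed. Held in illumination box at 25 ± 1 °C; mortality scored after 24 h. Tests in triplicate.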

The test system of test [4] is Tetranychus cinnabarinus. The test can be described thus: Pesticidal activity against Tetranychus cinnabarinus (carmine spider mite) third- instar larvae grown on Phaseolus vulgaris leaves assessed as pest mortality at 25 mg/L measured 48 hr post compound exposure. The class given is functional. In a few lines: as §1
In test [5] the test system is Tetranychus cinnabarinus. The test can be described thus: Pesticidal activity against Tetranychus cinnabarinus (carmine spider mite) third- instar larvae grown on Phaseolus vulgaris leaves assessed as pest mortality at 400 mg/L measured 48 hr post compound exposure. The format is functional. In a few lines:
as §1

The subject of another test is Plutella xylostella. The test is described as follows: Pesticidal activity against Plutella xylostella (diamondback moth) second-instar larvae grown on cruciferous vegetables leaves leaves as pest mortality at 600 mg/L measured 48 hr post compound exposure. The format is functional. The essentials: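 Over 20 second-instar larvae on cruciferous vegetable leaves dipped 5 s in compound diluted in distilled water containing 0.05% Triton X-100, excess liquid removed. Kept in illumination box at 25 ± 1 °C; mortality recorded 48 h after treatment. Each test in triplicate.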

The test system of test [6] is Tetranychus cinnabarinus. The test can be described thus: Pesticidal activity against Tetranychus cinnabarinus (carmine spider mite) third- instar larvae grown on Phaseolus vulgaris leaves assessed as pest mortality measured 48 hr post compound exposure. The class given is functional. The essentials: as §1
Test [7] deals with Tetranychus cinnabarinus. The test can be described thus: Pesticidal activity against Tetranychus cinnabarinus (carmine spider mite) third- instar larvae grown on Phaseolus vulgaris leaves assessed as conversion of corpus colour to black at 25 to 400 mg/L measured 48 hr post compound exposure. The class given is functional, organism-based. In a few lines: as §2
Test [8] relates to Tetranychus cinnabarinus. The test is described as follows: Pesticidal activity against Tetranychus cinnabarinus (carmine spider mite) third- instar larvae grown on Phaseolus vulgaris leaves assessed as pest mortality at 100 mg/L measured 48 hr post compound exposure. The format is functional. In a few lines: as §1
Test [9] concerns Tetranychus cinnabarinus. The test is described as follows: Pesticidal activity against Tetranychus cinnabarinus (carmine spider mite) third- instar larvae grown on Phaseolus vulgaris leaves assessed as pest mortality at 200 mg/L measured 48 hr post compound exposure. The format is functional. In a few lines:
as §1

The test system of test [10] is Tetranychus cinnabarinus. The test is described as follows: Pesticidal activity against Tetranychus cinnabarinus (carmine spider mite) third- instar larvae grown on Phaseolus vulgaris leaves assessed as pest mortality at 600 mg/L measured 48 hr post compound exposure. The format is functional. The essentials:
as §1

Test [11] deals with Aphis gossypii. The test is described as follows: Pesticidal activity against Aphis gossypii (cotton aphid) third-instar nymphae grown on tender Hibiscus syriacus leaves assessed as pest mortality at 2 mg/L measured 24 hr post compound exposure. The format is functional. Conditions: in Hibiscus syriacus. The essentials: as §3

`Cc1cc(Cl)cc(C(=O)NNCc2ccccc2Cl)c1NC(=O)CC(C)(C)C`: the mortality at 50 µg/mL in the test on Tetranychus cinnabarinus [1] was determined as 74.1%. Besides, the result with Tetranychus cinnabarinus [2] and with Tetranychus cinnabarinus [7] was Active. Also, the mortality at 600 µg/mL with Aphis gossypii [3] was found to be 65.5%; in the test on Plutella xylostella, 52%; with Tetranychus cinnabarinus [10] it was 100%. Further, the mortality at 25 µg/mL with Tetranychus cinnabarinus [4] came out at 38.4%. For the same compound, in the test with Tetranychus cinnabarinus [5], the mortality at 400 µg/mL was found to be 92.2%. Also, the LC50 in the test with Tetranychus cinnabarinus [6] was 27.9 µg/mL (≈ 66.1 µM). The mortality at 100 µg/mL in the test on Tetranychus cinnabarinus [8] was 80.4%. Besides, the mortality at 200 µg/mL in the test with Tetranychus cinnabarinus [9] is 86.4%.

Take `Cc1cc(Cl)cc(C(=O)NNCc2ccccc2)c1NC(=O)CC(C)(C)C`: the mortality at 600 µg/mL is 70.4% in the test with Aphis gossypii [3], 94% in the test with Plutella xylostella and 70.1% in the test on Tetranychus cinnabarinus [10].

Turning to `Cc1cccc(C(=O)NNCc2ccccc2Cl)c1NC(=O)C(C)(C)C`, the mortality at 600 µg/mL with Aphis gossypii [3] was found to be 92.2%; with Plutella xylostella, 64%; with Tetranychus cinnabarinus [10], 5.9%.

Take `Cc1cc(Cl)cc(C(=O)NNCc2cccc(C(F)(F)F)c2)c1NC(=O)C(C)(C)CCl`: the mortality at 600 µg/mL with Aphis gossypii [3] stood at 5.1%; in the test on Plutella xylostella it was 52%; in the test with Tetranychus cinnabarinus [10] it was 61.8%.

On to `O=[N+]([O-])/N=C1\NCCN1Cc1ccc(Cl)nc1` [IMIDACLOPRID], for which the mortality at 2 µg/mL in the test on Aphis gossypii [11] was 100%.

With `Cc1cccc(C(=O)NNCc2cccc(C(F)(F)F)c2)c1NC(=O)C(C)(C)C`, the results for the mortality at 600 µg/mL with Aphis gossypii [3], in the test with Plutella xylostella and in the test with Tetranychus cinnabarinus [10] were 75%, 64% and 46.8%, respectively.

In the case of `Cc1cc(Cl)cc(C(=O)NNCc2ccc(Cl)nc2)c1NC(=O)C(C)(C)C`, the mortality at 600 µg/mL in the test with Aphis gossypii [3] was found to be 24.2%; with Plutella xylostella it was 50%; with Tetranychus cinnabarinus [10], 81.3%.

Regarding `Cc1cc(Br)cc(C(=O)NNCc2ccc(Cl)nc2)c1NC(=O)C(C)(C)C`, the values for the mortality at 600 µg/mL in the test with Aphis gossypii [3], in the test on Plutella xylostella and with Tetranychus cinnabarinus [10] were 96.2%, 64% and 19.3%, respectively.

Regarding `Cc1cc(Br)cc(C(=O)NNCc2ccc(Cl)nc2)c1NC(=O)C(C)(C)CCl`, the mortality at 600 µg/mL in the test with Aphis gossypii [3] was 33.3%; in the test on Plutella xylostella, 52%; in the test with Tetranychus cinnabarinus [10], 55.8%.

On to `Cc1cc(Cl)cc(C(=O)NNCc2cccc(C(F)(F)F)c2)c1NC(=O)CC(C)(C)C`, for which the values for the mortality at 600 µg/mL in the test with Aphis gossypii [3], with Plutella xylostella and in the test on Tetranychus cinnabarinus [10] were 58.3%, 76% and 77.2%, respectively.

On to `Cc1cc(Br)cc(C(=O)NNCc2cccc(C(F)(F)F)c2)c1NC(=O)C(C)(C)C`, for which the mortality at 600 µg/mL with Aphis gossypii [3] was 54.2%; in the test with Plutella xylostella it was 16%; in the test with Tetranychus cinnabarinus [10] it was 19.8%.

Consider `Cc1cc(Cl)cc(C(=O)NNCc2ccccc2Cl)c1NC(=O)C(C)(C)C`, for which the mortality at 50 µg/mL in the test with Tetranychus cinnabarinus [1] was 62.5%. Moreover, the result in the test on Tetranychus cinnabarinus [2] and in the test with Tetranychus cinnabarinus [7] was Active. Also, the mortality at 600 µg/mL in the test on Aphis gossypii [3] is 51.7%; in the test on Plutella xylostella it was 76%; in the test on Tetranychus cinnabarinus [10] it was 100%. Further, the mortality at 25 µg/mL in the test on Tetranychus cinnabarinus [4] was found to be 30.9%. Besides, the mortality at 400 µg/mL in the test on Tetranychus cinnabarinus [5] amounted to 97.8%. The LC50 with Tetranychus cinnabarinus [6] is 43.8 µg/mL (≈ 107 µM). In addition, in the test on Tetranychus cinnabarinus [8], the mortality at 100 µg/mL was 60.8%. Besides, the mortality at 200 µg/mL with Tetranychus cinnabarinus [9] was 82.2%.

For `CC(C)(C)c1ccc(CSc2cnn(C(C)(C)C)c(=O)c2Cl)cc1` [PYRIDABEN], the mortality at 50 µg/mL in the test with Tetranychus cinnabarinus [1] amounted to 100%. In the test with Tetranychus cinnabarinus [4], the mortality at 25 µg/mL amounted to 97.7%. In addition, in the test with Tetranychus cinnabarinus [5], the mortality at 400 µg/mL stood at 100%. In the test with Tetranychus cinnabarinus [6], the LC50 came out at 5.5 µg/mL (≈ 15.1 µM). Also, the mortality at 100 µg/mL in the test on Tetranychus cinnabarinus [8] came out at 100%. For the same compound, the mortality at 200 µg/mL in the test with Tetranychus cinnabarinus [9] is 100%.

As usually defined, the mortality is the percentage killed. In general, LC50 refers to the concentration lethal to half of the exposed cells or organisms.
